This is an account of results in ChEMBL document CHEMBL1138009, “3-[3-Fluoro-5-(5-pyridin-2-yl-2H-tetrazol-2-yl)phenyl]-4-methylpyridine: a highly potent and orally bioavailable metabotropic glutamate subtype 5 (mGlu5) receptor antagonist” (Bioorg Med Chem Lett, 2004).

Data set [1] has as its target T1, Metabotropic glutamate receptor 5 (Rattus norvegicus, UniProt P31424). Put plainly: Binding affinity towards Metabotropic glutamate receptor was determined by displacing [3H]3-methoxy-5-(pyridin-2-ylethynyl)pyridine from rat cortical membranes. In outline:
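Radioligand displacement of [3H]-3-methoxy-5-(pyridin-2-ylethynyl)pyridine from rat cortical membranes by test compounds; n = 2–4, SD ≈ ±25%.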

Data set [2] addresses T1, Metabotropic glutamate receptor 5. As to the kind of experiment: Antagonistic activity against Metabotropic glutamate receptor 5 in [Ca2+] flux assay using glutamate (10 uM) as agonist. The format is functional. In outline:
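Cell-based high-throughput functional assay; glutamate 10 μM as agonist; antagonism read as change in cytosolic Ca2+ by fluorescence detection; n = 2–4, SD ≈ ±25%.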

A short description of data set [3]: Oral bioavailability after i.v. dosing at 2 mg/kg of 50% PEG400/H 20, po dosing at 10 mg/kg. Format: ADME, organism-based. The note with it: rat, in vivo.
The nature of data set [4]: Plasma clearance i.v. dosing at 2 mg/kg of 50% PEG400/H 20, po dosing at 10 mg/kg. The note with it: rat, iv, read-out: Clp. Format: ADME, organism-based.
Data set [5] can be described thus: Half life i.v. dosing at 2 mg/kg of 50% PEG400/H 20, po dosing at 10 mg/kg. Format: ADME, organism-based. The note with it: rat, in vivo.
The nature of data set [6]: Maximum concentration i.v. dosing at 2 mg/kg of 50% PEG400/H 20, po dosing at 10 mg/kg. Format: ADME, organism-based. The note with it: rat, in vivo.
Data set [7] in a line: Oral bioavailability i.v. dosing at 2 mg/kg of 50% PEG400/H 20, po dosing at 10 mg/kg. The format is ADME, organism-based. The note with it: rat, in vivo.
The target in data set [8] is Metabotropic glutamate receptor 5 (Rattus norvegicus) (UniProt P31424). Put plainly: Effective dose against rat Metabotropic glutamate receptor 5 occupancy after i.p. dosing at 10 mg/kg of 50% PEG400/H 20. Set-up: dose 10 mg/kg. Format: functional, organism-based. The gist of the method:
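Rat receptor occupancy: compound given 10 mg/kg intraperitoneally in 50% PEG 400/H2O, occupancy measured at 1 h; hippocampal and plasma levels also determined at 1 h.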

Where only a bound is given, the exact number is not on record here.

T1 sequence (P31424 whole entry): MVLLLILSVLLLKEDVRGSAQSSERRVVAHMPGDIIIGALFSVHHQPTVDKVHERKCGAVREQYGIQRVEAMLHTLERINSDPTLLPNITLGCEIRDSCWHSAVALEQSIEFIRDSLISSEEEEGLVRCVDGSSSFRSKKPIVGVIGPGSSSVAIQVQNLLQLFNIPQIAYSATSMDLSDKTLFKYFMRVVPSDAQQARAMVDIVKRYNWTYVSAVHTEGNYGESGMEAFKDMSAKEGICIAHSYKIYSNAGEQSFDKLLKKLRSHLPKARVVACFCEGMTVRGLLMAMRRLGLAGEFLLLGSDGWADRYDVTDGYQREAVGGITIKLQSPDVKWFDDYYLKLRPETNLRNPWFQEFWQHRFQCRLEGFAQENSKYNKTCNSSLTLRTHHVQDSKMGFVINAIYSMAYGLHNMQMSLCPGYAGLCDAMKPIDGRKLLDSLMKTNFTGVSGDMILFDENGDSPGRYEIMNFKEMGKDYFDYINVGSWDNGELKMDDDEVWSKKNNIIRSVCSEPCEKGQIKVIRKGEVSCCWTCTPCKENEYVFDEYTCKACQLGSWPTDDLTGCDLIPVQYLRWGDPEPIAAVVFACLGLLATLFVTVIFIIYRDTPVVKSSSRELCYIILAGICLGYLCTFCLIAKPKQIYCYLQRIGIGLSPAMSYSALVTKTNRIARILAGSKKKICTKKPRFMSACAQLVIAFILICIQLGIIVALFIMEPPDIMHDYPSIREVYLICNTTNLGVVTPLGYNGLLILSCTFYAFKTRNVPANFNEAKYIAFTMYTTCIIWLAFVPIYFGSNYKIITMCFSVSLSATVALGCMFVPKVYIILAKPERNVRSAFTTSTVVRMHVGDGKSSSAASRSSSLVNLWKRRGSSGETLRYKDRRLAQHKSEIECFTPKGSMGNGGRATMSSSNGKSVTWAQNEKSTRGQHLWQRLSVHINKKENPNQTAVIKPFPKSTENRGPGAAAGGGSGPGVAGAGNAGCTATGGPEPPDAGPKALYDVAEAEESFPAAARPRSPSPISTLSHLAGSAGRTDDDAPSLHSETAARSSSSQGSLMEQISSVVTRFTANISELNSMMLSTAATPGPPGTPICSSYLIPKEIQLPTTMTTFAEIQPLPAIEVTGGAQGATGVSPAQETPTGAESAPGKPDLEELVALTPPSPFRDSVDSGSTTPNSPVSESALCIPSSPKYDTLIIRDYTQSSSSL
Sequence of Metabotropic glutamate receptor 5 (Rattus norvegicus) (P31424 21-1203 limits assumed): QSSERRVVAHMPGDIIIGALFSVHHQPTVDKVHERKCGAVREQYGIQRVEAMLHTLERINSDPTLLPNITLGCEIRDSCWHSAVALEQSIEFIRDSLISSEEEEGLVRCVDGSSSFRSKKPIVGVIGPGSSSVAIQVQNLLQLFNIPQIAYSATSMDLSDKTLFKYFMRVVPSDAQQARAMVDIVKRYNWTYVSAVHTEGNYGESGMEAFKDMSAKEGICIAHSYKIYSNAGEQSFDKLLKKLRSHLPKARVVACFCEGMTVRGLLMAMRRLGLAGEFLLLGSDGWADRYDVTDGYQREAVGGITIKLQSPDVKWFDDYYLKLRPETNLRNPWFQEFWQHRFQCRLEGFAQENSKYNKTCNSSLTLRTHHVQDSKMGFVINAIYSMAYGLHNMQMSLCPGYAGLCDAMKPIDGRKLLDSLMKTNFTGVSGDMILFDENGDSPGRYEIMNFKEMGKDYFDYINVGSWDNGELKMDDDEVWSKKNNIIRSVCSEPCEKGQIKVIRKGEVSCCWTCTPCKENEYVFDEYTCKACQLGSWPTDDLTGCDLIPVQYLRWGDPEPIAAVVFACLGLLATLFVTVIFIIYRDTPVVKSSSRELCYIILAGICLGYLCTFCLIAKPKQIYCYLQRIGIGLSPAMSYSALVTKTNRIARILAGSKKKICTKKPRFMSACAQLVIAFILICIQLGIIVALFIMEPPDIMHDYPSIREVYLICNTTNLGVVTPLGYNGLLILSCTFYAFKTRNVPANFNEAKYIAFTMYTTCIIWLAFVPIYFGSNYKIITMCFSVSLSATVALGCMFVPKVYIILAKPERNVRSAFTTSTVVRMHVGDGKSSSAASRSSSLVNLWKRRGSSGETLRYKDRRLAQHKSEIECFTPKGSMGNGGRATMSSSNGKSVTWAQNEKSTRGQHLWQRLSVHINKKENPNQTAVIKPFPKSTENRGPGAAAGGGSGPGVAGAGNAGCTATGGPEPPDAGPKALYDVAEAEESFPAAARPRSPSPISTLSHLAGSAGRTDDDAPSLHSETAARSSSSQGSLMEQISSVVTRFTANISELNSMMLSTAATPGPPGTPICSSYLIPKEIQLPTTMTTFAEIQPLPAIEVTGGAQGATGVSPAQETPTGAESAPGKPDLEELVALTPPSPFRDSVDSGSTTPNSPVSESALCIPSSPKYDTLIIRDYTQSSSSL

Regarding `Cc1cncc(-c2cc(F)cc(-n3nnc(-c4ccccn4)n3)c2)c1`, in data set [1], the affinity, expressed as Ki, was 272 nM. Besides, the 50% inhibitory concentration (IC50) in data set [2] is 499 nM.

In data set [1], `Cc1ncccc1-c1cc(F)cc(-n2nnc(-c3ccccn3)n2)c1` had a Ki of 45 nM. Also, the IC50 in data set [2] worked out at 41 nM.

With `Fc1cc(-c2ccncc2)cc(-n2nnc(-c3ccccn3)n2)c1`, the affinity in data set [1] corresponds to a Ki of 575 nM. The IC50 in data set [2] turned out to be 956 nM.

Take `Cc1ccc(-c2cc(F)cc(-n3nnc(-c4ccccn4)n3)c2)cc1`: the IC50 in data set [2] was above 3000 nM.

In turn, `Cc1cccc(-c2cc(F)cc(-n3nnc(-c4ccccn4)n3)c2)c1` displayed an IC50 in data set [2] of 1470 nM.

Turning to `Cc1ccccc1-c1cc(F)cc(-n2nnc(-c3ccccn3)n2)c1`, the Ki in data set [1] turned out to be 23 nM. In addition, the IC50 in data set [2] was 120 nM.

For the molecule `Nc1cccnc1-c1cc(F)cc(-n2nnc(-c3ccccn3)n2)c1`, the Ki in data set [1] is 31 nM. In addition, the IC50 in data set [2] is 19 nM.

Molecule `Nc1ccncc1-c1cc(F)cc(-n2nnc(-c3ccccn3)n2)c1` registered a Ki in data set [1] of 20 nM. In addition, the IC50 in data set [2] amounted to 108 nM.

In the case of `Cc1cnccc1-c1cc(F)cc(-n2nnc(-c3ccccn3)n2)c1`, in data set [1], the Ki came out at 33 nM. Moreover, in data set [2], the IC50 was 63 nM.

`Nc1ccccc1-c1cc(F)cc(-n2nnc(-c3ccccn3)n2)c1`: the Ki in data set [1] was 7 nM. Besides, the IC50 in data set [2] was found to be 8 nM.

As to `Fc1cc(-c2ccccc2)cc(-n2nnc(-c3ccccn3)n2)c1`, the Ki in data set [1] was determined as 53 nM. Further, the IC50 in data set [2] turned out to be 247 nM.

Regarding `Cc1ccc(-c2cc(F)cc(-n3nnc(-c4ccccn4)n3)c2)cn1`, the Ki in data set [1] came to 36 nM. In data set [2], this molecule showed an IC50 of 57 nM.

Regarding `Cc1cccnc1-c1cc(F)cc(-n2nnc(-c3ccccn3)n2)c1`, the affinity in data set [1] corresponds to a Ki of 24 nM. The molecule also had an IC50 in data set [2] of 31 nM.

With `Fc1cc(-c2ccccn2)cc(-n2nnc(-c3ccccn3)n2)c1`, the Ki in data set [1] was found to be 95 nM. The IC50 in data set [2] stood at 39 nM.

The molecule `N#Cc1cc(F)cc(-n2nnc(-c3ccccn3)n2)c1` yielded a bioavailability in data set [3] of 26%. The clearance in data set [4] is 17 mL/min/kg. Also, the Ki in data set [1] stood at 14 nM. This molecule also registered a T1/2 in data set [5] of 2.9 h. In data set [2], this molecule showed an IC50 of 4 nM.

`Fc1cc(-c2cccnc2)cc(-n2nnc(-c3ccccn3)n2)c1` registered a Ki in data set [1] of 37 nM. The molecule also returned an IC50 in data set [2] of 12 nM.

In data set [1], `N#Cc1ccccc1-c1cc(F)cc(-n2nnc(-c3ccccn3)n2)c1` yielded an inhibitory constant (Ki) of 4 nM. In data set [2], this molecule came in with an IC50 of 6 nM.

Turning to `N#Cc1cccc(-c2cc(F)cc(-n3nnc(-c4ccccn4)n3)c2)c1`, the affinity in data set [1], expressed as Ki, was 12 nM. Besides, the IC50 in data set [2] stood at 253 nM.

Consider `Cc1ccncc1-c1cc(F)cc(-n2nnc(-c3ccccn3)n2)c1`, for which, in data set [6], the highest level (Cmax) was 900 nM. Also, the bioavailability in data set [7] was determined as 12%. Also, the clearance in data set [4] was 39 mL/min/kg. In data set [8], this molecule came in with an Occupancy of 95. Besides, affinity in data set [1] was put at a Ki of 2 nM. The molecule also showed a half-life in data set [5] of 1.6 h. In data set [2], this molecule yielded an IC50 of 5 nM.

By Ki is commonly meant the dissociation constant of the complex between target and ligand, obtained from inhibition or displacement. Low readings indicate a stronger hold on the target, high ones a looser hold on the target. What is called IC50 is the concentration needed to halve the response being measured. A higher IC50 goes with weaker potency. As a reminder, the bioavailability is the share of a dose that reaches the circulation, judged against a reference dose that is usually intravenous. A low value points to little systemic uptake. For orientation: Cmax means the maximum level reached in the sampled fluid or tissue. The term half-life denotes the time in which the quantity being followed falls by half.
